≈ marks a conversion by molar mass, not a printed value. Calls of active or inactive are those of the source. The calls are words filed in the database; no cut-off is given here.
Assays:
[1] = ABTS radical scavenging activity assessed as trolox equivalents by TEAC assay; format: physicochemical
Method in brief: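 ABTS radical cation made by passing ABTS in PBS through manganese dioxide, then filtered (0.2 µm). Diluted in 5 mM PBS pH 7.4 to A734 0.700 and preincubated 2 h at room temperature. 1 mL radical mixed with 200 µL ethanolic sample, vortexed 30 s, centrifuged. A734 of lower phase read exactly 2 min after mixing. PBS and ethanol blanks included. Trolox standards used; value is mM Trolox equivalent to 1.0 mM compound.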

HepG2 [2] = assay: Cytotoxicity against human HepG2 cells; format: functional
Method in brief: (§1)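 Cytotoxicity tested on HM02 gastric adenocarcinoma, HepG2 hepatocellular carcinoma and MCF7 breast adenocarcinoma lines following NCI standards.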

[3] = Antioxidant activity assessed as inhibition of FeSO4-induced lipid peroxidation at 33 uM by TBARS assay; format: functional
Method in brief: (§2)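 Linolenic acid methyl ester oxidized under FeSO4 catalysis in 50 mM phosphate buffer pH 7.2 at 50 °C. BHT in ethanol added to stop further oxidation. TBARS developed with trichloroacetic and thiobarbituric acid, 60 °C for 30 min. Read A532 minus A600 background. % inhibition calculated versus uninhibited control, with blank and sample-blank corrections.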

[4] = Cytotoxicity against human HM02 cells; format: functional; method in brief: as §1
Microbotryum violaceum = assay: Antimicrobial activity against Microbotryum violaceum at 50 ug/disk by agar diffusion assay; format: functional, organism-based
Method in brief: (§3)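 Agar diffusion assay with discs loaded at 50 µg/disk, run against the bacteria, fungi and the green microalga Chlorella fusca.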

[5] = Superoxide radical scavenging activity assessed as trolox equivalents by photochemiluminescence assay
Method in brief: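 Photochemiluminescence with luminol acting as photosensitizer and detection reagent, generating superoxide. Mix of 2.29 mL reagent 1 (solvent/diluent), 200 µL buffer reagent, 25 µL photosensitizer and 10 µL sample in ethanol or Trolox standard in water. Antioxidant capacity taken from the integral under the curve and expressed as Trolox equivalents.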

HepG2 [6] = assay: Cytotoxicity against human HepG2 cells at 10 ug/ml; format: functional; details: read-out: GI
[7] = Antioxidant activity assessed as inhibition of FeSO4-induced lipid peroxidation at 82 uM by TBARS assay; format: functional; method in brief: as §2
[8] = test system: Radical scavenging activity; assay: Antioxidant activity assessed as DPPH radical scavenging activity at 115 uM after 30 mins; format: functional
Method in brief: (§4)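 Samples in EtOH (100 µL) mixed with 25 µL of 1 mM DPPH in EtOH plus 75 µL EtOH, then shaken briefly. Kept 30 min at room temperature in the dark. Absorbance read at 517 nm. % scavenging calculated against control, with blank and sample-blank corrections.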

Escherichia coli = assay: Antimicrobial activity against Escherichia coli at 50 ug/disk by agar diffusion assay; format: functional, organism-based; method in brief: as §3
[9] = Antioxidant activity assessed as inhibition of FeSO4-induced lipid peroxidation at 16 uM by TBARS assay; format: functional; method in brief: as §2
[10] = test system: Radical scavenging activity; assay: Antioxidant activity assessed as DPPH radical scavenging activity at 6 uM after 30 mins; format: functional; method in brief: as §4
[11] = test system: Radical scavenging activity; assay: Antioxidant activity assessed as DPPH radical scavenging activity at 12 uM after 30 mins; format: functional; method in brief: as §4
[12] = Antioxidant activity assessed as inhibition of FeSO4-induced lipid peroxidation at 164 uM by TBARS assay; format: functional; method in brief: as §2
Priestia megaterium = assay: Antimicrobial activity against Bacillus megaterium at 50 ug/disk by agar diffusion assay; format: functional, organism-based; method in brief: as §3
Mycotypha microspora = assay: Antimicrobial activity against Mycotypha microspora at 50 ug/disk by agar diffusion assay; format: functional, organism-based; method in brief: as §3
[13] = target: Human immunodeficiency virus type 1 reverse transcriptase (Human immunodeficiency virus 1) (UniProt Q72547); assay: Inhibition of HIV1 reverse transcriptase at 66 ug/ml by ELISA
Method in brief: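 HIV-1 RT activity inhibition measured by ELISA with the test compound at 66 µg/mL.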

[14] = test system: Radical scavenging activity; assay: Antioxidant activity assessed as DPPH radical scavenging activity at 23 uM after 30 mins; format: functional; method in brief: as §4
[15] = test system: Radical scavenging activity; assay: Antioxidant activity assessed as DPPH radical scavenging activity at 58 uM after 30 mins; format: functional; method in brief: as §4
[Chlorella] fusca = Antimicrobial activity against 'Chlorella' fusca at 50 ug/disk by agar diffusion assay; format: functional, organism-based; details: Scenedesmus fuscus; method in brief: as §3
[16] = test system: Aspergillus pseudoglaucus; assay: Antimicrobial activity against Eurotium repens at 50 ug/disk by agar diffusion assay; format: functional, organism-based; method in brief: as §3
[17] = Antioxidant activity assessed as inhibition of FeSO4-induced lipid peroxidation at 8 uM by TBARS assay; format: functional; method in brief: as §2
[18] = test system: Radical scavenging activity; assay: Antioxidant activity assessed as DPPH radical scavenging activity at 230 uM after 30 mins; format: functional; method in brief: as §4
MCF7 = assay: Cytotoxicity against human MCF7 cells; format: functional; method in brief: as §1

**Q.** For C/C(=C/CC/C(C)=C/CC/C(C)=C/C(=O)C/C(C)=C/Cc1cc(O)cc(C)c1O)CO, which Activity [1] is on record?
**A.** The Activity was 0.09 mmol/L.

**Q.** What about the GI50 (HepG2 [2]) of the same molecule?
**A.** The GI50 was 7.1 µg/mL (≈ 16.6 µM).

**Q.** And the LC50 (HepG2 [2])?
**A.** The LC50 was > 10 µg/mL.

**Q.** And the TGI (HepG2 [2])?
**A.** The TGI was > 10 µg/mL.

**Q.** And the inhibition [3]?
**A.** Its inhibition is 32.1%.

**Q.** And the GI50 [4]?
**A.** The GI50 was 2.3 µg/mL (≈ 5.39 µM).

**Q.** And the LC50 [4]?
**A.** Its LC50 is > 10 µg/mL.

**Q.** And the TGI [4]?
**A.** The TGI was 7.4 µg/mL (≈ 17.3 µM).

**Q.** What about the Activity (Microbotryum violaceum) of the same molecule?
**A.** The Activity was “inactive”.

**Q.** What about the Activity [5] of the same molecule?
**A.** The Activity was 0.59 mmol/L.

**Q.** And the inhibition of growth at 10 µg/mL (HepG2 [6])?
**A.** Its inhibition of growth at 10 µg/mL is 86%.

**Q.** What about the inhibition [7] of the same molecule?
**A.** Its inhibition is 67.2%.

**Q.** And the Activity [8]?
**A.** The Activity was 96.1%.

**Q.** What about the Activity (Escherichia coli) of the same molecule?
**A.** The Activity was “inactive”.

**Q.** And the inhibition [9]?
**A.** Its inhibition is 14.8%.

**Q.** What about the Activity [10] of the same molecule?
**A.** The Activity was 8%.

**Q.** What about the Activity [11] of the same molecule?
**A.** The Activity was 12.3%.

**Q.** What about the inhibition [12] of the same molecule?
**A.** Its inhibition is 73.7%.

**Q.** And the Activity (Priestia megaterium)?
**A.** The Activity was “inactive”.

**Q.** What about the Activity (Mycotypha microspora) of the same molecule?
**A.** Its Activity is “inactive”.

**Q.** And the Activity [13]?
**A.** Its Activity is “inactive”.

**Q.** What about the Activity [14] of the same molecule?
**A.** The Activity was 25.1%.

**Q.** And the Activity [15]?
**A.** Its Activity is 64.8%.

**Q.** What about the Activity ([Chlorella] fusca) of the same molecule?
**A.** Its Activity is “inactive”.

**Q.** And the Activity [16]?
**A.** Its Activity is “inactive”.

**Q.** What about the inhibition [17] of the same molecule?
**A.** Its inhibition is 10.6%.

**Q.** What about the Activity [18] of the same molecule?
**A.** Its Activity is 96.4%.

**Q.** What about the GI50 (MCF7) of the same molecule?
**A.** The GI50 was 2.2 µg/mL (≈ 5.16 µM).

**Q.** What about the LC50 (MCF7) of the same molecule?
**A.** Its LC50 is > 10 µg/mL.

**Q.** What about the TGI (MCF7) of the same molecule?
**A.** The TGI was 5.1 µg/mL (≈ 12 µM).

**Q.** For C/C(=C/CC/C(C)=C/CC/C(C)=C\C(=O)C/C(C)=C/Cc1cc(O)cc(C)c1O)CO, which Activity [1] is on record?
**A.** Its Activity is 0.09 mmol/L.

**Q.** And the GI50 (HepG2 [2])?
**A.** The GI50 was 6.8 µg/mL (≈ 15.9 µM).

**Q.** And the LC50 (HepG2 [2])?
**A.** The LC50 was > 10 µg/mL.

**Q.** What about the TGI (HepG2 [2]) of the same molecule?
**A.** Its TGI is > 10 µg/mL.

**Q.** What about the inhibition [3] of the same molecule?
**A.** Its inhibition is 31.5%.

**Q.** And the GI50 [4]?
**A.** The GI50 was 1.8 µg/mL (≈ 4.22 µM).

**Q.** And the LC50 [4]?
**A.** Its LC50 is > 10 µg/mL.

**Q.** And the TGI [4]?
**A.** The TGI was 6 µg/mL (≈ 14.1 µM).

**Q.** What about the Activity (Microbotryum violaceum) of the same molecule?
**A.** The Activity was “inactive”.

**Q.** What about the Activity [5] of the same molecule?
**A.** Its Activity is 0.51 mmol/L.

**Q.** And the inhibition of growth at 10 µg/mL (HepG2 [6])?
**A.** The inhibition of growth at 10 µg/mL was 87%.

**Q.** And the inhibition [7]?
**A.** Its inhibition is 69.8%.

**Q.** What about the Activity [8] of the same molecule?
**A.** The Activity was 96%.

**Q.** And the Activity (Escherichia coli)?
**A.** The Activity was “inactive”.

**Q.** What about the inhibition [9] of the same molecule?
**A.** Its inhibition is 18.3%.

**Q.** And the Activity [10]?
**A.** The Activity was 9.1%.

**Q.** What about the Activity [11] of the same molecule?
**A.** Its Activity is 15.2%.

**Q.** And the inhibition [12]?
**A.** Its inhibition is 73.4%.

**Q.** And the Activity (Priestia megaterium)?
**A.** Its Activity is “inactive”.

**Q.** And the Activity (Mycotypha microspora)?
**A.** Its Activity is “inactive”.

**Q.** What about the Activity [13] of the same molecule?
**A.** Its Activity is “inactive”.

**Q.** What about the Activity [14] of the same molecule?
**A.** The Activity was 31.2%.

**Q.** And the Activity [15]?
**A.** Its Activity is 80.1%.

**Q.** What about the Activity ([Chlorella] fusca) of the same molecule?
**A.** Its Activity is “inactive”.

**Q.** And the Activity [16]?
**A.** Its Activity is “inactive”.

**Q.** And the inhibition [17]?
**A.** Its inhibition is 12%.

**Q.** And the Activity [18]?
**A.** Its Activity is 96.7%.

**Q.** What about the GI50 (MCF7) of the same molecule?
**A.** Its GI50 is 1.8 µg/mL (≈ 4.22 µM).

**Q.** And the LC50 (MCF7)?
**A.** Its LC50 is > 10 µg/mL.

**Q.** And the TGI (MCF7)?
**A.** The TGI was 4 µg/mL (≈ 9.38 µM).

— ChEMBL document CHEMBL1146554, “Antioxidative meroterpenoids from the brown alga Cystoseira crinita” (J Nat Prod, 2003)
